A selection: hits, their analogues and other compounds. The true share with any hit is near 2.8%.
PAFAH2 FP inh: inhibitors of human PAFAH2; recombinant PAFAH2, FP-rhodamine activity probe, fluorescence polarization; hit rate 0.99% among 340,000; Q99487; inhibition, % at 3.39 µM;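 active means inhibition above the mean over all tested compounds plus 3 SD, cut at about 30% in these data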;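 further: inhibitors block probe labeling of enzyme so polarization drops; 0% = enzyme with DMSO and 100% = wells lacking PAFAH2 protein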
HTRA1 inhibitor: blocks human HTRA1 serine peptidase; Q92743; recombinant HTRA1, FP-rhodamine activity-based probe, fluorescence polarization; inhibition, % at 5.96 µM; hit rate 0.5% among 340,000; AID 504803; in the data active means inhibition above about 36%;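 further: 0% = enzyme with DMSO and 100% = wells lacking enzyme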
PAFAH1B3 inh: PAFAH1B3 (human) inhibition | hit rate 0.28% among 340,000 | inhibition, % at 3.39 µM | recombinant PAFAH1B3, FP-rhodamine probe, fluorescence polarization;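 active means inhibition above the screen-wide average of all tested compounds plus 3 SD, cut at about 25% in these data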;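 further: 0% = enzyme with DMSO only and 100% = wells lacking PAFAH1B3 protein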
Target sequence (Q15102 whole entry, looked up): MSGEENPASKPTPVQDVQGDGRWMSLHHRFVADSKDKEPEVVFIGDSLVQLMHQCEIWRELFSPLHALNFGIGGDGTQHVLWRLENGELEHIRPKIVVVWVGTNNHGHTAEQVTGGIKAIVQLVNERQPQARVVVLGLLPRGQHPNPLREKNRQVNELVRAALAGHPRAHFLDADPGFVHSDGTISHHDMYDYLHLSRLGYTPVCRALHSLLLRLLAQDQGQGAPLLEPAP
mABHD4 FP: ABHD4 (mouse) inhibition, primary FP screen. inhibition, % at 8.92 µM. Q8VD66. hit rate 0.54% among 370,000. purified mABHD4, FP-Rh probe fluorescence polarization;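 active means inhibition exceeding the mean over every tested compound plus 3 SD, cut at about 30% in these data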;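 further: 0% = plate median of compound wells and 100% = S159A mutant with DMSO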
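system = mouse ABHD4 enzyme, wild type | medium = HEPES pH 7.0, NaCl, Pluronic buffer | also added = FP-Rh probe | incubation = Enzyme–compound pre-incubation 45 min, then probe 60 min, both 25 °C | technique = fluorescence polarization, excitation 525 nm, emission 598 nm, BODIPY TMR filters | controls = S159A mutant high control, sample median low control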
PAFAH1B2 inh: inhibitors of human PAFAH1B2 | P68402 | recombinant PAFAH1B2, FP-rhodamine activity probe, fluorescence polarization | inhibition, % at 3.39 µM | hit rate 1.2% among 340,000 | AID 492953;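 active means inhibition above the mean of all tested compounds plus 3 SD, cut at about 24% in these data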;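 further: 0% = enzyme with DMSO and 100% = wells lacking PAFAH1B2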
Target sequence (P68402 whole entry, looked up): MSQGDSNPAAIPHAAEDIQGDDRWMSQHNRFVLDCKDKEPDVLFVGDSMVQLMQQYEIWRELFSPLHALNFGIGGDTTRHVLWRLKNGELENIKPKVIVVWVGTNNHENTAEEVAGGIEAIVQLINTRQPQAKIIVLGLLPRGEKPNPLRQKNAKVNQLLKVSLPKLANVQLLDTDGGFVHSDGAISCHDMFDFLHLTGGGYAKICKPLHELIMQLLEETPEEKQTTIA
pPAFAH inh: pPAFAH (human) enzyme inhibition | hit rate 1.5% among 330,000 | inhibition, % at 3.39 µM | recombinant pPAFAH, FP-rhodamine probe fluorescence polarization | Q13093;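 active means inhibition above the mean inhibition across the screen plus 3 SD, cut at about 25% in these data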;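 further: inhibitors block binding of the rhodamine activity-based probe so polarization drops; 0% = enzyme with DMSO and 100% = wells lacking pPAFAH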
HTRA1 inh conf: HTRA1 (human) inhibition, confirmation; shares compounds with HTRA1 inhibitor; recombinant HTRA1, FP-rhodamine activity-based probe, fluorescence polarization; inhibition, % at 5.96 µM; hit rate 66% among 1,600; AID 540248;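 active means mean inhibition over three repeats above a set limit taken from the earlier primary screen, cut at about 37% in these data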;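 further: 0% = HTRA1 with DMSO and 100% = wells lacking HTRA1; inhibitors block probe binding so polarization drops and inhibition rises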
* hit, by the source's call; . = not tested or not shown.

SMILES	PAFAH2 FP inh	HTRA1 inhibitor	PAFAH1B3 inh	mABHD4 FP	PAFAH1B2 inh	pPAFAH inh	HTRA1 inh conf
CN(C)c1cccc(C(=O)OCC(=O)Nc2ccccc2-c2ccccc2)c1	3	-12	0	0	-2	6	.
O=C(CSc1nc2ccccc2c(=O)n1CC1CCCO1)NCC1CCCO1 (stereo unspecified)	8	-3	9	-2	8	-4	.
CCC(=O)NC(c1cc(Cl)c2cccnc2c1O)C1CC1 (stereo unspecified)	3	39*	13	1	5	4	51*
O=C(Oc1c(CN2CCOCC2)cc(Cl)c2cccnc12)c1ccccc1	1	37*	9	7	6	3	7
C[C@@]12C[C@@H]3C(=O)N(Cc4ccccc4)CC(=O)N3[C@@H]1N(S(=O)(=O)c1ccccc1)c1ccccc12	.	.	.	6	.	.	.
Cc1ccc(N2C(=O)c3cccc4c([N+](=O)[O-])ccc(c34)C2=O)c2cccnc12	1	3	24	-10	7	-2	.
Brc1ccc(C=Nc2ccc(Nc3ccccc3)cc2)s1	-4	73*	7	.	8	11	94*
COc1cc(OC)cc(C(=O)Oc2c(CN3CCOCC3)cc(Cl)c3cccnc23)c1	0	38*	-1	8	2	2	3
NS(=O)(=O)c1ccc(N=C2C(=O)Nc3ccccc32)cc1	-2	5	-1	2	-2	-2	.
COC(=O)c1cc(-c2cc3ccccc3s2)c(=O)n2c1CCC2	.	.	.	0	.	.	.
Cc1ccc(Nc2nc(-c3sc(N)nc3C)cs2)cc1	5	50*	13	16	2	.	31
CC(C)C(=O)NC(c1ccc(Cl)cc1Cl)c1ccc2cccnc2c1O (stereo unspecified)	-12	49*	9	9	-1	26*	47*
CCOc1cc(CCNC(=O)c2cc3ccsc3n2C)ccc1OC	.	.	.	3	.	.	.
CC(C)[C@H](NC(=O)c1cccc(S(=O)(=O)N2CCOCC2)c1)C(=O)OCC(=O)Nc1cccc(Br)c1	13	37*	5	-15	7	.	37*
CC(=NNc1nc2ccccc2o1)c1cc2ccccc2cn1	8	56*	5	16	-1	.	70*
CC(C)(C)c1ccc(O)c(O)c1	3	38*	7	25	17	4	60*
N#C/C(=C/c1ccc(N2CCCCC2)o1)C(=O)Nc1ccc2ccccc2c1	14	37*	7	14	5	.	40*
Cc1cc(-c2csc(N)n2)c(C)n1Cc1ccco1	7	27	3	16	1	14	.
CC(=O)CC[C@@H]1CC[C@]2(CCCN(C(=O)C3CCCCC3)C2)O1	.	.	.	2	.	.	.
COC(=O)c1ccc(Cn2ccc3ccc(-c4ccc5ccn(C(=O)c6ccc(C)cc6)c5c4)cc32)cc1	.	.	.	-10	.	.	.
CC(C)c1ccc2c(c1)C1(NN=C(c3ccccc3)S1)C(=O)N2 (stereo unspecified)	6	46*	12	5	8	6	66*
Oc1c(I)cc(Cl)c2cccnc12	-1	54*	16	27	11	31*	87*
O=C(NC1CCCCN(Cc2ccc(Cl)cc2)C1=O)c1ccccc1 (stereo unspecified)	.	.	.	-12	.	.	.
CN(C)CCCNc1cc(C(C)(C)C)nc2c(-c3ccccc3)cnn12	2	36*	13	15	8	4	32
COc1ccc(Cn2ccc3ccc(-c4ccc5ccn(C(=O)C6CC6)c5c4)cc32)cc1	.	.	.	-12	.	.	.
COc1ccc(OCCn2c(C)nc3ccccc32)cc1	.	5	.	10	.	.	.
CCOC(=O)C1CCN(S(=O)(=O)c2ccc3c4c2CC(=O)N4CC(C)S3)CC1 (stereo unspecified)	4	5	7	5	-5	-2	.
CCCCCCCCN1C(=O)[C@@H](CC(=O)NCC23CC4CC(CC(C4)C2)C3)C[C@@]2(C(=O)OC)C1=C[C@H](COCc1ccccc1)O[C@@H]2C	.	.	.	6	.	.	.
CCC[n+]1c(C)sc2c3c(ccc21)CCCC3	3	46*	5	.	0	3	50*
COc1ccc(C(=O)NC23CC4CC(CC(C4)C2)C3)cc1	12	-2	5	3	9	0	.

From PubChem
